The target in data set [1] is T1, Progesterone receptor (Homo sapiens, UniProt P06401).
T1 sequence (P06401 whole entry): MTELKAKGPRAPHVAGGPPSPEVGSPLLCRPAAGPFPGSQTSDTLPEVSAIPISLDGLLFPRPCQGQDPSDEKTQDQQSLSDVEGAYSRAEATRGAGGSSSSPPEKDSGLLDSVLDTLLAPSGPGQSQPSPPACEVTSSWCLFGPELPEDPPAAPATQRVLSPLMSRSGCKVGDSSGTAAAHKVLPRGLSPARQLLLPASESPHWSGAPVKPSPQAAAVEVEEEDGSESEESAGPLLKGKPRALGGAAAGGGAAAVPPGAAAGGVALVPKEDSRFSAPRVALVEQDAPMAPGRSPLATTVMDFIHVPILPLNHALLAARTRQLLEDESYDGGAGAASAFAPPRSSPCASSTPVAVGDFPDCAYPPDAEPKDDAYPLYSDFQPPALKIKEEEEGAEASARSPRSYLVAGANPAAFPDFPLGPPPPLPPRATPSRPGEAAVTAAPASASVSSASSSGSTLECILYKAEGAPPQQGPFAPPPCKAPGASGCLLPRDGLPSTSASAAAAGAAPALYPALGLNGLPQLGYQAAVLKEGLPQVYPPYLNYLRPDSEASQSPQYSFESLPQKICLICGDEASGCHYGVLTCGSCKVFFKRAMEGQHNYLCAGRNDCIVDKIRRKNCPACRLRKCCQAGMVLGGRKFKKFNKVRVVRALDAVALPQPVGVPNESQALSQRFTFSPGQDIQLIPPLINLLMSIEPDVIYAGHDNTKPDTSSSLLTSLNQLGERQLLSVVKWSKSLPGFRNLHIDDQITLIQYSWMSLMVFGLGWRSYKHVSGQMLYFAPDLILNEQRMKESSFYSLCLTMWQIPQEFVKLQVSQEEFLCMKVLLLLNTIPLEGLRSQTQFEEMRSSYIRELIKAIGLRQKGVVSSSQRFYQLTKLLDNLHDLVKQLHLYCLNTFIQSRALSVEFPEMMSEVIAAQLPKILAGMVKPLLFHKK
The data set is described as follows: Antagonist activity against progesterone receptor (PR) in an alkaline phosphatase assay in the T47D human breast carcinoma cell line. It counts as functional, cell-based.

The target in data set [2] is T1, Progesterone receptor. The data set is described as follows: Antagonist activity against progesterone receptor (PR) in an assay using PRE-luciferase plasmid co-transfected CV-1 cells. The class given is functional, cell-based. In outline:
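CV-1 cells cotransfected with hPR and PRE-luciferase plasmids, luciferase read-out; IC50 averaged from at least duplicate determinations.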

Data set [3] deals with T2, Progesterone receptor (Rattus norvegicus) (UniProt Q63449).
T2 sequence (whole entry): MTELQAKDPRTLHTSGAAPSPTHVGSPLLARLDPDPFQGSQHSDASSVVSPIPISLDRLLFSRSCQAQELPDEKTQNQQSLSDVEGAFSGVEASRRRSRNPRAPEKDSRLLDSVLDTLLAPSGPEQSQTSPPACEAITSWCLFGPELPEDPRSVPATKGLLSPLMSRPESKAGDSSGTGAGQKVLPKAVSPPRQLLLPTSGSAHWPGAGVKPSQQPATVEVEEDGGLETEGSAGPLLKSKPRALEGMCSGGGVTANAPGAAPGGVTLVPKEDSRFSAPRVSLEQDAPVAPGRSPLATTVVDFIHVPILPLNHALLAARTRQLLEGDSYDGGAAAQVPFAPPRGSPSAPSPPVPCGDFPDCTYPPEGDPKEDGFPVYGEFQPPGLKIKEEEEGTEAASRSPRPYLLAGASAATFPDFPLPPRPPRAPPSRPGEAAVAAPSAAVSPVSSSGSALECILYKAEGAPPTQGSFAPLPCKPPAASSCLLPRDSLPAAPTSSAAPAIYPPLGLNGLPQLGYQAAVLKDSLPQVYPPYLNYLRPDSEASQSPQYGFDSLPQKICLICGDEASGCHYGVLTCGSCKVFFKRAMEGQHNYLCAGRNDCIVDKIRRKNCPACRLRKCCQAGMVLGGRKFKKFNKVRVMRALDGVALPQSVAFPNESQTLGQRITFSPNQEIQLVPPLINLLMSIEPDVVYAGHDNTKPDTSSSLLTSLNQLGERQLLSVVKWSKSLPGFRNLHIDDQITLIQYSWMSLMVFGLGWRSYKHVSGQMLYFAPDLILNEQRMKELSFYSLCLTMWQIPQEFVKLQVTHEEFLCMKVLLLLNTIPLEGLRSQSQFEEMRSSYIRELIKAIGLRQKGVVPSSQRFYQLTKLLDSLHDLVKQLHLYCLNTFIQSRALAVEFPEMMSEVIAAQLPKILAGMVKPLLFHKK
The data set is described as follows: Inhibitory activity against progesterone receptor (PR) in ovariectomized mature female rat decidualization model. It counts as functional. Summed up:
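Ovariectomized mature rats dosed orally for 7 days, with progesterone 5.6 mg/kg SC given alongside; vehicle-only controls. Decidual response (D/C) measured 24 h after the final treatment, seven animals per point. ED50 averaged from at least duplicate determinations.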

Data set [4] is described as follows: Half life in female rats for a dose of 1 mg/kg administered intravenously. The settings on record: rat, in vivo, iv. The arrangement: dose 1 mg/kg, route intravenous. The class given is ADME, organism-based.
Data set [5] in a line: Plasma clearance (Cl) for the compound in female rats for a dose of 1 mg/kg administered intravenously. It counts as ADME, organism-based. The arrangement: dose 1 mg/kg, route intravenous. The settings on record: rat, iv, read-out: Clp (converted).
Data set [6] in a line: Area under the curve (AUC) for the compound in female rats for a dose of 1 mg/kg administered intravenously. The class given is ADME, organism-based. The arrangement: dose 1 mg/kg, route intravenous. The settings on record: rat, in vivo, iv.
The target in data set [7] is T2, Progesterone receptor (Rattus norvegicus). Description: inhibitory activity against progesterone receptor (PR) in ovariectomized mature female rat complement C3 model. The class given is functional. Summed up:
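Adult ovariectomized rats given oral doses; read-out is reversal of progestin down-regulation of estrogen-induced complement C3 synthesis in uterine epithelium. ED50 averaged from at least duplicate determinations.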

Data set [8] addresses T1, Progesterone receptor. The data set is described as follows: Agonist activity against progesterone receptor (PR) in an alkaline phosphatase assay in the T47D human breast carcinoma cell line. It counts as functional, cell-based. Summed up: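 T47D human breast carcinoma cells scored for PR agonism via alkaline phosphatase read-out; EC50 taken as the mean of at least duplicate determinations.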

In general, IC50 refers to the concentration that inhibits the measured activity by half. Read a high IC50 as weaker potency in that assay. As a reminder, the ED50 is the dose that gives a 50% effect, or the effect in half of the subjects. Read a high ED50 as a need for a large dose. By half-life is commonly meant how long it takes for the measured level to halve. As a reminder, the AUC is the area under the concentration-time curve, a measure of exposure. Low values mean less exposure, high ones more exposure. What is called EC50 is the concentration that produces a half-maximal response. Low values mean a more potent agent, high ones a less potent agent.

Structures are written as SMILES.

Regarding `CC1(C)OC(=O)Nc2ccc(-c3cccc(Cl)c3)cc21`, the IC50 is 30 nM in data set [1] and 9.3 nM in data set [2]. In data set [3], this compound came in with an ED50 greater than 30 mg/kg.

On to `CC1(C)OC(=O)Nc2ccc(-c3cccc(C#N)c3)cc21`, for which the half-life in data set [4] was 36 min. Besides, the clearance in data set [5] was 36.3 mL/min/kg. The IC50 was 17 nM in data set [1] and 9.9 nM in data set [2]. In addition, the AUC in data set [6] was 460 ng·h/mL. It took a dose of 7 mg/kg to reach the 50% effect level in data set [3] (ED50).

In the case of `CC1(C)OC(=O)Nc2ccc(-c3cccc(F)c3)cc21`, the IC50 in data set [1] is 8.2 nM; in data set [2] it was 3.8 nM. Besides, in data set [3], the 50% effect level (ED50) was put at a dose of 1.5 mg/kg.

On to `CC#C[C@]1(O)CC[C@H]2[C@@H]3CCC4=CC(=O)CCC4=C3[C@@H](c3ccc(N(C)C)cc3)C[C@@]21C`, for which the ED50 turned out to be 1.7 mg/kg in data set [7] and 0.3 mg/kg in data set [3].

For the compound `COc1cccc(-c2ccc3c(c2)C(C)(C)OC(=O)N3)c1`, the IC50 turned out to be 19.5 nM in data set [1] and 38.3 nM in data set [2].

As to `CC1(C)OC(=O)Nc2ccc(-c3ccc(Cl)cc3)cc21`, the results for the IC50 in data set [1] and in data set [2] were 30 nM and 642 nM, respectively.

As to `CC1(C)OC(=O)Nc2ccc(-c3cc(F)cc(Cl)c3)cc21`, a half-maximal response in data set [8] (EC50) required 500 nM. Also, the IC50 in data set [2] amounted to 2.6 nM. Moreover, the ED50 in data set [3] turned out to be 2 mg/kg.

For the compound `CC1(C)OC(=O)Nc2ccc(-c3ccccc3Cl)cc21`, the IC50 in data set [1] amounted to 300 nM; in data set [2], 500 nM.

For `CC1(C)OC(=O)Nc2ccc(-c3ccc(F)c(C#N)c3)cc21`, it took 15.1 nM to reach half-maximal inhibition in data set [1] (IC50).

On to `CC1(C)OC(=O)Nc2c(F)cc(-c3cc(F)cc(C#N)c3)cc21`, for which the IC50 in data set [1] was 26.2 nM; in data set [2], 98.8 nM. For the same compound, the ED50 in data set [3] is 0.6 mg/kg.

These data come from ChEMBL document CHEMBL1135816, “6-Aryl-1,4-dihydro-benzo[d][1,3]oxazin- 2-ones: a novel class of potent, selective, and orally active nonsteroidal progesterone receptor antagonists” (J Med Chem, 2002).
